Experimental findings from ChEMBL document CHEMBL1127374, “Synthesis and antiviral (HIV-1, HBV) activities of 5-halo-6-methoxy(or azido)-5,6-dihydro-3'-fluoro-3'-deoxythymidine diastereomers. Potential prodrugs to 3'-fluoro-3'-deoxythymidine” (J Med Chem, 1994) are described below.

A short description of series [1]: Tested for in vitro percent of 3'-fluoro-3'-deoxythymidine(FLT) formed upon incubation with glutathione. Format: ADME. Summed up:
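Test compound incubated with reduced glutathione at a 1:2 molar ratio in phosphate buffer, pH 7.4, 37 °C, 30 min. UV detection at 230 nm for the 5,6-dihydro compound and 265 nm for FLT.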

Series [2] has as its system CCRF-CEM. Description: Tested for in vitro drug concentration which produces 50% survival of HIV-1 infected CEM cells relative to uninfected untreated controls. Conditions: Homo sapiens. The series is classed as functional, cell-based. The gist of the method:
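CEM T4 lymphocytes infected with small amounts of HIV-1, so that a complete replication cycle is needed for cell killing. Protection from cytolysis measured. EC50 is the concentration giving 50% survival of infected cells relative to uninfected untreated controls. AZT-treated positive control run at the same time under identical conditions.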

The nature of series [3]: Selectivity index is the ratio of IC50 value to that of EC50 value. The series is classed as functional. Summed up: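 CEM T4 lymphocytes infected with small amounts of HIV-1, with a full replication cycle needed for cell killing. EC50 is the concentration giving 50% survival of infected cells relative to uninfected untreated controls. IC50 is the concentration giving 50% survival of uninfected untreated CEM cells. SI = IC50/EC50. An AZT-treated control was run alongside.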

Series [4] relates to CCRF-CEM. The series can be described thus: Tested for in vitro drug concentration which results in 50% survival of uninfected untreated control CEM cells. The series is classed as functional, cell-based. Conditions: Homo sapiens. The gist of the method:
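Uninfected CEM T4 lymphocytes exposed to the test compound alongside the anti-HIV protection assay, with an AZT control run concurrently. IC50 is the concentration giving 50% survival relative to uninfected untreated control cells.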

Series [5] is described as follows: Tested for in vitro cytotoxic concentration against hepatitis B irus replication in chronically HBV-producing human liver cells. The series is classed as functional. Summed up: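 Confluent 2.2.15 cells dosed daily for 9 days as in the anti-HBV assay. Four concentrations in 3–10-fold steps, triplicate cultures, untreated controls on each plate, cell-free wells to correct for light scattering. Neutral red uptake read at 510 nm 24 h after day 9, relative to untreated cells. CC50 taken as the 50% cytotoxic concentration.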

A short description of series [6]: (§1) Compound was tested in vitro against intracellular DNA hepatitis B virus of human liver cells. The series is classed as functional, cell-based. The gist of the method: (§2)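 HBV-producing human liver 2.2.15 cells grown to confluence, then dosed daily for 9 continuous days with daily medium change. Medium collected at days 0, 3, 6 and 9 for extracellular virion HBV DNA. Cells lysed 24 h after day 9 for intracellular HBV genomic forms (replication). EC50 and EC90 derived from HBV DNA levels.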

Series [7] is described as follows: (§3) Compound was tested in vitro against extracellular DNA hepatitis B virus of human liver cells. The series is classed as functional. Summed up:
as §2

The nature of series [8]: as §1. The series is classed as functional. Summed up:
as §2

Series [9] can be described thus: Selectivity index is the ratio of CC50 to that of EC50 (anti-hepatitis B virus activity in extracellular DNA). The series is classed as functional. Summed up:
(§4)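 Selectivity index calculated as CC50 (neutral red uptake, 2.2.15 cells, 9-day daily dosing) divided by EC50 from HBV DNA (extracellular virion DNA in line 3, intracellular DNA in line 4).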

Series [10] is described as follows: Selectivity index is the ratio of CC50 to that of EC50 (anti-hepatitis B virus activity in intracellular DNA). Format: functional. Summed up: as §4
A short description of series [11]: as §3. The series is classed as functional. Summed up:
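2.2.15 cells (chronically HBV-producing human liver line) grown to confluence, then dosed daily for 9 continuous days with medium changed daily. Extracellular virion HBV DNA in medium sampled at days 0, 3, 6 and 9 and quantified; intracellular HBV genomic forms analysed from cells lysed 24 h after day 9.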
The source holds these as a separate data set.

Another series relates to MT4. Description: Tested for in vitro cytopathic effect of HIV for MT-4 cells. The series is classed as functional, cell-based. The settings on record: Homo sapiens. For orientation: Damage to the host cells serves as the signal in cytopathic effect assays.

Molecules are shown by their SMILES.

In the case of `CO[C@H]1N(C2CC(F)C(CO)O2)C(=O)NC(=O)[C@@]1(C)Cl` (some centres undefined), the FLT in series [1] was determined as 0%. Moreover, the EC50 (commonly the concentration that produces a half-maximal response) with CCRF-CEM [2] was 37.9 µM. The Selectivity index in series [3] was above 21. In addition, the IC50 (usually the concentration needed to halve the response being measured) in the series on CCRF-CEM [4] is above 800 µM.
In series [1], `CO[C@H]1N(C2CC(F)C(CO)O2)C(=O)NC(=O)[C@]1(C)Br` (some centres undefined) displayed an FLT of 10%. Further, the EC50 in the series on CCRF-CEM [2] came out at 0.00525 µM; in series [6], 13 µM; in series [11], 6 µM. Moreover, in series [5], half-maximal cytotoxicity (CC50) was put at 765 µM. Also, the figures for the EC90 in series [7] and in series [8] were 36 µM and 42 µM, respectively. The values for the Selectivity index in series [9], in series [10] and in series [3] were 21, 18 and 328, respectively. Moreover, inhibition in the series on CCRF-CEM [4] was half-maximal at 1.72 µM (IC50).
Compound `CO[C@@H]1N(C2CC(F)C(CO)O2)C(=O)NC(=O)[C@@]1(C)Br` (some centres undefined) gave an FLT in series [1] of 10%. Besides, the concentration giving a half-maximal response (EC50) turned out to be 0.00325 µM in the series on CCRF-CEM [2], 26 µM in series [6] and 21 µM in series [11]. Besides, half-maximal cytotoxicity in [5] (CC50) was put at 1040 µM. Also, the EC90 (usually the concentration needed for an effect of 90%) came out at 67 µM in [7] and 118 µM in series [8]. For the same compound, the Selectivity index in series [9] amounted to 16; in series [10], 8.8; in series [3] it was 2990. Moreover, half-maximal inhibition with CCRF-CEM [4] (IC50) required 9.72 µM.
Compound `CO[C@H]1N(C2CC(F)C(CO)O2)C(=O)NC(=O)[C@]1(C)Cl` (some centres undefined) registered an FLT in [1] of 0%. The compound also registered an EC50 in the series with CCRF-CEM [2] of 5.55 µM. In [3], the Selectivity index is above 144. In the series with CCRF-CEM [4], this compound gave an IC50 above 800 µM.
For the compound `CO[C@@H]1N(C2CC(F)C(CO)O2)C(=O)NC(=O)[C@@]1(C)I` (some centres undefined), in [1], the FLT is given as 90%. In the series with CCRF-CEM [2], it took 0.00375 µM to reach a half-maximal effect (EC50). Moreover, the Selectivity index in series [3] worked out at 3250. In addition, in the series with CCRF-CEM [4], the IC50 worked out at 12.2 µM.
In series [1], `CC1(Br)C(=O)NC(=O)N([C@H]2C[C@H](F)[C@@H](CO)O2)C1N=[N+]=[N-]` (mixture of isomers) came in with an FLT of 95%. The results for the concentration for a half-maximal effect (EC50) (in the series with CCRF-CEM [2]; in series [6]) were 0.0145 µM and 13 µM, respectively. Besides, half-maximal cytotoxicity in series [5] (CC50) was put at 176 µM. The EC90 worked out at 42 µM in series [7] and 57 µM in series [8]. Besides, the figures for the Selectivity index in [9], in series [10] and in series [3] were 4.2, 3.1 and 7140, respectively. In addition, 100 µM corresponded to half-maximal inhibition in the series with CCRF-CEM [4] (IC50).
As to `CO[C@H]1N(C2CC(F)C(CO)O2)C(=O)NC(=O)[C@]1(C)I` (some centres undefined), the FLT in series [1] is reported as 50%. In the series with CCRF-CEM [2], this compound registered an EC50 of 50 µM. Also, the Selectivity index in [3] stood at 1. For the same compound, half-maximal inhibition in the series on CCRF-CEM [4] (IC50) required 57.3 µM.
On to `Cc1cn([C@H]2C[C@H](N=[N+]=[N-])[C@@H](CO)O2)c(=O)[nH]c1=O` [ZIDOVUDINE], for which the EC50 is 0.003 µM in the series with CCRF-CEM [2] and 0.004 µM in the series on MT4. Besides, the Selectivity index in series [3] turned out to be 167000. The same compound registered an IC50 with CCRF-CEM [4] of 500 µM.
Regarding `Nc1ccn([C@H]2CC[C@@H](CO)O2)c(=O)n1` [ZALCITABINE], the CC50 (commonly the concentration that lowers cell viability or growth by half) in series [5] is 219 µM. Further, the results for the EC50 in series [6] and in [11] were 2.1 µM and 1.3 µM, respectively. Also, the EC90 in series [7] is 8.1 µM; in series [8] it was 12 µM. Besides, the figures for the Selectivity index in series [9] and in series [10] were 27 and 18, respectively.
